From ChEMBL document CHEMBL1938334, “Quinoline tricyclic derivatives. Design, synthesis and evaluation of the antiviral activity of three new classes of RNA-dependent RNA polymerase inhibitors” (Bioorg Med Chem, 2011)

Test system: Human orthopneumovirus
Assay: Antiviral activity against Human respiratory syncytial virus A2 infected in african green monkey Vero 76 cells assessed as reduction of virus-induced plaque formation after 5 days using crystal violet staining
Assay type: functional, organism-based
Settings: 120 h
For CCOC(=O)C(C)c1nc2cc3cccnc3c(Cl)c2[nH]c1=O (centres undefined), the EC50 was greater than 100 µM.

Test system: Human immunodeficiency virus 1
Assay: Antiviral activity against HIV1 3B infected in human MT4 cells assessed as inhibition of virus-induced cytopathogenicity after 4 days by MTT assay
Assay type: functional, organism-based
Settings: Human immunodeficiency virus 1, 3B, MT4, 96 h
Procedure, shortened: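 MT-4 cells (1×10^4 per well) were infected with HIV-1 IIIB at 100 CCID50, m.o.i. 0.01, together with serial compound dilutions. Viability was read by MTT after 4 days at 37 °C. EC50 was taken by linear regression versus untreated controls. Mean of three determinations.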
With CCOC(=O)C(C)c1nc2cc3cccnc3c(Cl)c2[nH]c1=O (centres undefined) the EC50 was greater than 59 µM.

Test system: CCRF-SB
Assay: Cytotoxicity against human CCRF-SB cells after 96 hrs by MTT assay
Assay type: functional
Settings: not given
Procedure, shortened: (§1)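 Cells were seeded at 1×10^5 cells/mL: leukaemia/lymphoma lines in RPMI-1640, solid tumour and fibroblast lines in specific media, all with 10% FCS. Serial compound dilutions were applied for 96 h at 37 °C, 5% CO2, under conditions allowing controls at least three rounds of multiplication. Viability was read by MTT. CC50 by linear regression. Mean of three determinations.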
Work on CC[C@@]1(O)C(=O)OCc2c1cc1n(c2=O)Cc2cc3ccccc3nc2-1 [CAMPTOTHECIN] yielded a CC50 of 4 nM.

Test system: DU-145
Assay: Cytotoxicity against human DU145 cells after 96 hrs by MTT assay
Assay type: functional
Settings: DU-145, 96 h
Procedure, shortened: as §1
For CC[C@@]1(O)C(=O)OCc2c1cc1n(c2=O)Cc2cc3ccccc3nc2-1 [CAMPTOTHECIN], the CC50 was 15 nM.

Test system: WIL2-NS
Assay: Cytotoxicity against human WIL2-NS cells after 96 hrs by MTT assay
Assay type: functional
Settings: not given
Procedure, shortened: as §1
With CC[C@@]1(O)C(=O)OCc2c1cc1n(c2=O)Cc2cc3ccccc3nc2-1 [CAMPTOTHECIN] the CC50 was 5 nM.

Test system: not listed separately
Assay: Cytotoxicity against MDBK cells after 48 to 96 hrs by MTT assay
Assay type: cell-based, Bos taurus
Settings: cattle
Procedure, shortened: (§2)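 MDBK seeded at 6×10^5 and BHK at 1×10^6 cells/mL in MEM-Earle's with L-glutamine, 1 mM pyruvate, kanamycin, plus 10% horse serum (MDBK) or 10% FBS (BHK). Cells were grown at 37 °C, 5% CO2 with serial compound dilutions (DMSO stocks diluted in medium). Viability by MTT after 48–96 h. CC50 was taken by linear regression versus untreated controls; three independent determinations.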
CCOC(=O)C(C)c1nc2cc3cccnc3c(Cl)c2[nH]c1=O (centres undefined) gave a CC50 greater than 100 µM.

Test system: Reovirus sp.
Assay: Antiviral activity against Reovirus type-1 3651 infected in hamster BHK21 cells assessed as inhibition of virus-induced cytopathogenicity after 3 to 4 days by MTT assay
Assay type: functional, organism-based
Settings: Reovirus sp., 3651, BHK-21
Procedure, shortened: (§3)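 Host cells were seeded in 96-well plates at 3×10^4 cells/well (MDBK) or 5×10^4 cells/well (BHK-21) and grown to confluent monolayers overnight. They were infected at m.o.i. 0.01 in maintenance MEM with 0.5% inactivated FBS. Serial compound dilutions were added after 1 h. Viability was read by MTT after 3–4 days at 37 °C. EC50 was taken by linear regression against untreated controls. Mean of three determinations.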
Molecule CCOC(=O)C(C)c1nc2cc3cccnc3c(Cl)c2[nH]c1=O (centres undefined) has an EC50 greater than 100 µM.

Test system: HepG2
Assay: Cytotoxicity against human HepG2 cells after 96 hrs by MTT assay
Assay type: functional
Settings: HepG2, 96 h
Procedure, shortened: as §1
Molecule CC[C@@]1(O)C(=O)OCc2c1cc1n(c2=O)Cc2cc3ccccc3nc2-1 [CAMPTOTHECIN] has a CC50 of 20 nM.

Test system: not listed separately
Assay: Cytotoxicity against human MRC5 cells after 96 hrs by MTT assay
Assay type: cell-based
Settings: not given
Procedure, shortened: as §1
For CC[C@@]1(O)C(=O)OCc2c1cc1n(c2=O)Cc2cc3ccccc3nc2-1 [CAMPTOTHECIN], the CC50 at 96 h was 200 nM.

Test system: not listed separately
Assay: Antiviral activity against Vaccinia virus Lister Elstree infected in african green monkey Vero 76 cells assessed as reduction of virus-induced plaque formation after 3 days using crystal violet staining
Assay type: functional, cell-based
Settings: 72 h
In the case of CCOC(=O)C(C)c1nc2cc3cccnc3c(Cl)c2[nH]c1=O (centres undefined), the EC50 is reported as greater than 100 µM.

Test system: not listed separately
Assay: Antiviral activity against Bovine viral diarrhea virus 1-NADL infected in MDBK cells assessed as inhibition of virus-induced cytopathogenicity after 3 to 4 days by MTT assay
Assay type: functional, cell-based
Settings: Bovine viral diarrhea virus isolates and strains
Procedure, shortened: as §3
CCOC(=O)C(C)c1nc2cc3cccnc3c(Cl)c2[nH]c1=O (centres undefined) showed an EC50 of 19 µM.

Test system: Human alphaherpesvirus 1
Assay: Antiviral activity against Human herpesvirus 1 strain KOS infected in african green monkey Vero 76 cells assessed as reduction of virus-induced plaque formation after 3 days using crystal violet staining
Assay type: functional, organism-based
Settings: Human alphaherpesvirus 1, KOS, 72 h
With CCOC(=O)C(C)c1nc2cc3cccnc3c(Cl)c2[nH]c1=O (centres undefined) the EC50 was no less than 100 µM.

Test system: MCF7
Assay: Cytotoxicity against human MCF7 cells after 96 hrs by MTT assay
Assay type: functional
Settings: MCF7, 96 h
Procedure, shortened: as §1
CC[C@@]1(O)C(=O)OCc2c1cc1n(c2=O)Cc2cc3ccccc3nc2-1 [CAMPTOTHECIN] gave a CC50 of 20 nM.

Test system: not listed separately
Assay: Cytotoxicity against BHK21 cells after 48 to 96 hrs by MTT assay
Assay type: cell-based, Mesocricetus auratus, BHK-21
Settings: hamster
Procedure, shortened: as §2
Work on CCOC(=O)C(C)c1nc2cc3cccnc3c(Cl)c2[nH]c1=O (centres undefined) yielded a CC50 greater than 100 µM.

Test system: not listed separately
Assay: Cytotoxicity against human MT4 cells after 96 hrs by MTT assay
Assay type: cell-based
Settings: not given
Procedure, shortened: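 Exponentially growing MT-4 cells seeded at 1×10^5 cells/mL in RPMI-1640 with 10% FBS, penicillin and streptomycin. Incubated with serial compound dilutions at 37 °C, 5% CO2 for 96 h; viability by MTT. CC50 by linear regression relative to untreated controls; mean of three independent determinations.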
Molecule CCOC(=O)C(C)c1nc2cc3cccnc3c(Cl)c2[nH]c1=O (centres undefined) has a CC50 at 96 h of 59 µM.

Test system: Poliovirus 1
Assay: Antiviral activity against Human poliovirus 1 strain Sabin Chat infected in african green monkey Vero 76 cells assessed as virus-induced reduction of plaque formation after 2 days using crystal violet staining
Assay type: functional, cell-based
Settings: Enterovirus C, 48 h
With CCOC(=O)C(C)c1nc2cc3cccnc3c(Cl)c2[nH]c1=O (centres undefined) the EC50 was no less than 100 µM.

Test system: CCRF-CEM
Assay: Cytotoxicity against human CCRF-CEM cells after 96 hrs by MTT assay
Assay type: functional
Settings: not given
Procedure, shortened: as §1
CC[C@@]1(O)C(=O)OCc2c1cc1n(c2=O)Cc2cc3ccccc3nc2-1 [CAMPTOTHECIN] showed a CC50 of 3 nM.

Test system: Coxsackievirus B5
Assay: Antiviral activity against Human coxsackievirus B5 Ohio-1 infected in african green monkey Vero 76 cells assessed as reduction of virus-induced plaque formation after 3 days using crystal violet staining
Assay type: functional, organism-based
Settings: Enterovirus B, Ohio-1, Vero, 72 h
CCOC(=O)C(C)c1nc2cc3cccnc3c(Cl)c2[nH]c1=O (centres undefined) showed an EC50 greater than 100 µM.

Test system: not listed separately
Assay: Cytotoxicity against african green monkey Vero 76 cells after 48 to 96 hrs by crystal violet staining
Assay type: cell-based
Settings: chlorocebus sabaeus
Procedure, shortened: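 Vero-76 cells were seeded at 4×10^5 cells/mL in D-MEM with L-glutamine, kanamycin and 10% FBS, then exposed to serial compound dilutions at 37 °C, 5% CO2 for 48–96 h. Viability was read by crystal violet staining. 50% cytotoxic concentration by linear regression relative to untreated controls; mean of three independent determinations.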
CCOC(=O)C(C)c1nc2cc3cccnc3c(Cl)c2[nH]c1=O (centres undefined) showed a CC50 greater than 100 µM.

Test system: SK-MES-1
Assay: Cytotoxicity against human SKMES1 cells after 96 hrs by MTT assay
Assay type: functional
Settings: SK-MES-1, 96 h
Procedure, shortened: as §1
CC[C@@]1(O)C(=O)OCc2c1cc1n(c2=O)Cc2cc3ccccc3nc2-1 [CAMPTOTHECIN] showed a CC50 of 30 nM.

Test system: SK-MEL-28
Assay: Cytotoxicity against human SK-MEL-28 cells after 96 hrs by MTT assay
Assay type: functional
Settings: SK-MEL-28, 96 h
Procedure, shortened: as §1
CC[C@@]1(O)C(=O)OCc2c1cc1n(c2=O)Cc2cc3ccccc3nc2-1 [CAMPTOTHECIN] gave a CC50 of 70 nM.

Test system: Yellow fever virus
Assay: Antiviral activity against Yellow fever virus 17D Stamaril Pasteur J07B01 infected in hamster BHK21 cells assessed as inhibition of virus-induced cytopathogenicity after 3 to 4 days by MTT assay
Assay type: functional, cell-based
Settings: Stamaril Pasteur J07B01, BHK-21
Procedure, shortened: as §3
In the case of CCOC(=O)C(C)c1nc2cc3cccnc3c(Cl)c2[nH]c1=O (centres undefined), the EC50 is reported as greater than 100 µM.

Test system: not listed separately
Assay: Cytotoxicity against human CRL7065 cells after 96 hrs by MTT assay
Assay type: cell-based, CRL-7065
Settings: not given
Procedure, shortened: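 Foreskin fibroblasts seeded at 1×10^5 cells/mL in specific medium with 10% FCS and antibiotics; serial compound dilutions, 37 °C, 5% CO2, 96 h, under conditions allowing untreated controls at least three rounds of multiplication. MTT read-out; concentration reducing proliferation by 50% by linear regression versus untreated controls; three independent determinations.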
In the case of CC[C@@]1(O)C(=O)OCc2c1cc1n(c2=O)Cc2cc3ccccc3nc2-1 [CAMPTOTHECIN], the CC50 at 96 h is reported as 300 nM.

Test system: Vesicular stomatitis Indiana virus
Assay: Antiviral activity against clinical isolate Vesicular stomatitis Indiana virus infected in african green monkey Vero 76 cells assessed as reduction of virus-induced plaque formation after 2 days using crystal violet staining
Assay type: functional, organism-based
Settings: 48 h
In the case of CCOC(=O)C(C)c1nc2cc3cccnc3c(Cl)c2[nH]c1=O (centres undefined), the EC50 is reported as no less than 100 µM.
